Reference: ChEMBL document CHEMBL1149670, “Fluorine-containing aryloxyethyl thiocyanate derivatives are potent inhibitors of Trypanosoma cruzi and Toxoplasma gondii proliferation” (Bioorg Med Chem Lett, 2007)
Converted amounts (≈) assume the structure as drawn.

Assays:
Trypanosoma cruzi [1] = assay: Antiparasitic activity against Trypanosoma cruzi Y infected gamma irradiated L6E9 myoblast; conditions: L6E9, light or radiation study
Toxoplasma gondii = assay: Antiparasitic activity against Toxoplasma gondii tachyzoites m2m3 infected HFF cells; assay type: functional, organism-based
Method in brief: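 YFP-expressing m2m3 tachyzoites, filtered and needle-passed, were inoculated at 10⁴/ml onto confluent HFF monolayers. Medium was DMEM with 10% fetal bovine serum, 2 mM glutamine and 1 mM pyruvate, with drugs serially diluted in it. Plates were held at 37 °C and read daily for fluorescence from the bottom (ex 510, em 540 nm). IC50 came from fitting I = Imax·C/(IC50 + C), with Imax = 100%.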

Trypanosoma cruzi [2] = assay: Antiparasitic activity against Trypanosoma cruzi Y amastigotes infected gamma irradiated L6E9 myoblast; assay type: functional, organism-based; conditions: L6E9, light or radiation study
Method in brief: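 Gamma-irradiated L6E9 myoblasts were kept in DMEM with 20% FCS for 24 h at 37 °C and 5% CO₂. They were then infected with Y-strain trypomastigotes or amastigotes (4.17 × 10⁶/well) for 2 h at 37 °C and 7% CO₂, then washed. [5,6-³H]uracil and aqueous drug solutions were added for 72 h. TCA-precipitable counts were taken on day 3, and percent inhibition was calculated from cpm differences versus control.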

IC50 (Trypanosoma cruzi [1])	IC50 (Trypanosoma cruzi [2])	SMILES	IC50 (Toxoplasma gondii)
> 20 µg/mL	14.4 µM	Fc1ccc(Oc2ccc(OCCOC3CCCCO3)cc2)cc1 (stereo unspecified)	6.16 µM
1.95 µg/mL (≈ 6.74 µM)	3.7 µM	N#CSCCOc1ccc(Oc2ccc(F)cc2)cc1	3.85 µM
1.74 µg/mL (≈ 6.01 µM)	4.3 µM	N#CSCCOc1ccc(Oc2cccc(F)c2)cc1	15.8 µM
> 20 µg/mL	19 µM	Fc1cccc(Oc2ccc(OCCOC3CCCCO3)cc2)c1 (stereo unspecified)	3.99 µM
–	–	O=C1C(O)=C([C@H]2CC[C@H](c3ccc(Cl)cc3)CC2)C(=O)c2ccccc21 [ATOVAQUONE]	0.29 µM

SMILES	IC50 (Trypanosoma cruzi [1])	IC50 (Trypanosoma cruzi [2])	IC50 (Toxoplasma gondii)
N#CSCCOc1ccc(Oc2ccccc2)cc1	2.6 µg/mL (≈ 9.58 µM)	12 µM	2.8 µM
